Data from ChEMBL document CHEMBL1130313, “1-[(omega-aminoalkyl)amino]-4-[N-(omega-aminoalkyl)carbamoyl]-9-oxo-9, 10-dihydroacridines as intercalating cytotoxic agents: synthesis, DNA binding, and biological evaluation” (J Med Chem, 1997).
pIC50: −log10 of the molar value.

Legend:
[1] = system: Calf thymus DNA; assay: Inhibitory concentration against ethidium:calf thymus DNA (1.26:1) binding at pH 5; assay type: nucleic-acid assay; settings: Bos taurus
Procedure, shortened: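 Ethidium displacement at pH 5: 1.26 μM ethidium bromide with 1 μM CT-DNA in 9.3 mM NaCl, 2 mM NaOAc, 0.1 mM EDTA. Drug (stock ~5 mM in DMSO) is added serially at 20 °C. Fluorescence is read with excitation 546 nm and emission 595 nm. C50 is the concentration reducing bound-ethidium fluorescence by 50%; mean of three.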

[2] = system: Nucleic Acid; assay: Concentration required to give 50% fluorescence quenching of bound ethidium for [ethidium]: [poly(dA-dT)]2 DNA in ratio of 0.1:1 at pH 5; assay type: nucleic-acid assay
Procedure, shortened: (§1)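 Q (quenching) assay at pH 5: DNA at 20 μM DNAp (CT-DNA, [poly(dA-dT)]2 or [poly(dG-dC)]2) with 2 μM ethidium bromide. Buffer is 9.3 mM NaCl, 2 mM NaOAc, 0.1 mM EDTA, 0.01 M ionic strength. Drug (stock ~5 mM in DMSO) is added serially at 20 °C. Fluorescence is read with excitation 546 nm and emission 595 nm. Q is the concentration halving bound-ethidium fluorescence; mean of three.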

[3] = system: Calf thymus DNA; assay: Inhibitory concentration against ethidium:Calf thymus DNA(0.1:1) binding at pH 5; assay type: nucleic-acid assay; settings: Bos taurus; procedure, shortened: as §1
[4] = system: Nucleic Acid; assay: Concentration required to give 50% fluorescence quenching of bound ethidium for [ethidium]: [(poly dG-dC)]2 DNA in ratio of 0.1:1 at pH 5; assay type: nucleic-acid assay; procedure, shortened: as §1
[5] = system: Calf thymus DNA; assay: Inhibitory concentration against ethidium:Calf thymus DNA (1.26:1) binding at pH 7; assay type: nucleic-acid assay; settings: Bos taurus
Procedure, shortened: (§2)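 Ethidium displacement at pH 7: 1.26 μM ethidium bromide with 1 μM CT-DNA in 10 mM TES, 0.1 mM EDTA. Drug (stock ~5 mM in DMSO) is titrated in at 20 °C. Read-out is excitation 546 nm, emission 595 nm. C50 is the drug concentration cutting bound-ethidium fluorescence by 50%; mean of three determinations.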

[6] = system: A2780; assay: Cytotoxic potency required to inhibit A2780 cell growth by 50% after cell drug contact for 96 hrs; assay type: functional, cell-based; settings: Homo sapiens, A2780, 96 h
Procedure, shortened: (§3)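 Human ovarian carcinoma (A2780, CH1, SKOV-3) or melanoma G-361 cells were plated at 100-5000 cells and allowed to adhere overnight. Aqueous drug at pH 7.0, diluted from DMSO stock, was applied at various concentrations for 96 h continuous exposure at 37 °C. Growth was measured by sulforhodamine B protein staining. IC50 is 50% growth inhibition versus untreated controls.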

[7] = Partition coefficient (logP); assay type: physicochemical; settings: octanol/water
[8] = system: G-361; assay: Cytotoxic potency required to inhibit G-361 cell growth by 50%; assay type: functional, cell-based; settings: Homo sapiens; procedure, shortened: as §3
[9] = system: HT-29; assay: Cytotoxic potency required to inhibit HT-29 cell growth by 50% after cell drug contact for 144 hrs; assay type: functional, cell-based; settings: Homo sapiens, HT-29, 144 h
[10] = system: SK-OV-3; assay: Cytotoxic potency required to inhibit SKOV-3 cell growth 50%; assay type: functional, cell-based; settings: Homo sapiens; procedure, shortened: as §3
[11] = system: L1210; assay: Cytotoxic potency required to inhibit L1210 cell growth by 50% after cell drug contact for 48 hrs; assay type: functional, cell-based; settings: Mus musculus, L1210, 48 h
Procedure, shortened: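 Mouse L1210 leukemia cells at 5 × 10^4 cells/mL were exposed for 48 h at 37 °C to aqueous drug solutions (≤0.5% v/v DMSO). Surviving cells were counted by Coulter counter against drug-free controls to give IC50. Assays were done in duplicate.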

[12] = system: CH1; assay: Cytotoxic potency required to inhibit CH1 cell growth by 50%; assay type: functional, cell-based; settings: Homo sapiens; procedure, shortened: as §3
[13] = system: Calf thymus DNA; assay: Inhibitory concentration against ethidium:Calf thymus DNA(1.26:1) binding at pH 7; assay type: nucleic-acid assay; settings: Bos taurus; procedure, shortened: as §2
[14] = system: CH1; assay: Cytotoxic potency against CH1 cell proliferation; assay type: functional, cell-based; settings: Homo sapiens; procedure, shortened: as §3

Structure (SMILES)	C50 [1] [µM]	Q [2] [µM]	Q [3] [µM]	Q [4] [µM]	C50 [5] [µM]	logP [7]	C50 [13] [µM]	pIC50 [6]	pIC50 [8]	pIC50 [9]	pIC50 [10]	pIC50 [11]	pIC50 [12]	pIC50 [14]
Cn1cc(NC(=O)c2cc(NC(=O)c3cc(NC=O)cn3C)cn2C)cc1C(=O)NCCC(=N)N	5	1.6	39.5	130	1.3									
c1ccc2nc3ccccc3cc2c1 [ACRIDINE]	142	26	24	22	320			< 4.00						
N=C(N)c1ccc(/N=N/Nc2ccc(C(=N)N)cc2)cc1	4.4	5	9	19	1.5									
O=c1c2ccccc2[nH]c2ccccc12 [ACRIDONE]		> 500	> 400	340				< 4.00	< 4.00		< 4.00	< 4.00	4.11	
O=C1c2c(O)ccc(O)c2C(=O)c2c(NCCNCCO)ccc(NCCNCCO)c21 [MITOXANTRONE]	0.021	0.32	0.34	0.37	0.037			9.26	9.19	8.00		9.40	8.58	
O=C(NCCN1CCOCC1)c1ccc(NCCN2CCOCC2)c2c(O)c3ccccc3nc12	16	3.7	4.8	6	3.7	4.42		5.82	5.14	5.35	5.13	6.36	5.90	
O=C(NCCN1CCCCC1)c1ccc(NCCN2CCCCC2)c2c(O)c3ccccc3nc12	0.83	3.4	4.4	5.6	0.28	7.73		7.62	6.17	6.35	6.21	5.92	5.92	
Nc1ccc2cc3ccc(N)cc3nc2c1		24	20	14										
CN(C)CCNC(=O)c1ccc(NCCN(C)C)c2c(O)c3cc([N+](=O)[O-])ccc3nc12	0.61	1.8	2.1	2.4	0.17	5.68		7.38	5.74	6.72	6.68	6.34	6.76	

The next lines start with results.

C50 [1] [µM]	Q [2] [µM]	Q [3] [µM]	Q [4] [µM]	C50 [5] [µM]	logP [7]	C50 [13] [µM]	Structure (SMILES)	pIC50 [6]	pIC50 [8]	pIC50 [9]	pIC50 [10]	pIC50 [11]	pIC50 [12]	pIC50 [14]
2.2	4.4	4.8	5.4	0.37	4.77		CN(C)CCNC(=O)c1ccc(NCCN(C)C)c2c(O)c3cc(O)ccc3nc12	7.29	6.52	5.70	6.77	6.85	6.19	
3.1	5.3	5.8	6.5	0.69	5.32		COc1ccc2nc3c(C(=O)NCCN(C)C)ccc(NCCN(C)C)c3c(O)c2c1	7.24	5.90	6.30	6.38	6.39	6.31	
4.8	13	14	15	0.94	4.21		CN(C)CCNC(=O)c1ccc(N(C)CCN(C)C)c2c(O)c3ccccc3nc12	6.39	5.82	5.52	6.00	5.78	5.47	
20	19	27	36	2.3	7.25		CCN(CC)CCNC(=O)c1ccc(NCCN(CC)CC)c2c(O)c3ccccc3nc12	6.12	5.21	5.24	5.62	5.48	5.90	
1.7	2.6	3.2	4.1		3.15	0.36	O=C(NCCNCCO)c1ccc(NCCNCCO)c2c(O)c3ccccc3nc12	5.32	4.81	< 4.64	4.67	5.40	6.78	
2	3.8	4.2	4.7	0.35	4.09		CN(C)CCNC(=O)c1ccc(NCCNCCO)c2c(O)c3ccccc3nc12	7.77	6.55	6.85	6.77	7.46	7.80	
8.9	25	3.8	4.5				COc1cc(NS(C)(=O)=O)ccc1Nc1c2ccccc2nc2ccccc12							
660	> 400	340	280	630			Nc1ccc2c(O)c3ccc(N)cc3nc2c1	4.43			< 4.00	4.46	< 4.00	
1.1	3.1	3.3	3.5	0.34	5.12		CN(C)CCNC(=O)c1ccc(NCCN(C)C)c2c(=O)c3ccccc3[nH]c12	7.82	7.82	7.03	6.40	7.36		7.70
3.2	3.2	4.8	6.6	0.38	5.76		CN(C)CCCNC(=O)c1ccc(NCCCN(C)C)c2c(O)c3ccccc3nc12	6.96	5.44	6.24	6.40	6.28	6.47	
